Our source for the IC50 and Activity values is ChEMBL document CHEMBL4007382 (Eur J Med Chem, 2017).

Data set [1] addresses T1, Cholinesterase (Homo sapiens, UniProt P06276). The data set can be described thus: Inhibition of human plasma BuChE using S-butyrylthiocholine iodide as substrate preincubated for 60 mins followed by substrate addition measured after 5 mins by Ellman's method. An outline of the steps: (§1)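 Source was plasma from heparinised blood of one healthy donor, centrifuged at 1000 × g for 20 min at 25°C, stored at -80°C and diluted 150X. Ellman assay at pH 8 and 37°C with 60 min preincubation and seven inhibitor concentrations in water, 5×10^-8 to 5×10^-10 M. Triplicates.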

Data set [2] concerns Mus musculus. In words: Cardiotoxicity in Kunming mouse assessed as change in heart rate at 20 mg/kg, ip measured after 33 mins by electrocardiogram (reference value: -39.12 +/- 24.73). To be noted: in vivo, 0.55 h. It counts as toxicity, organism-based.
Data set [3] has as its system Mus musculus. The data set can be described thus: Cardiotoxicity in Kunming mouse assessed as change in heart rate at 20 mg/kg, ip measured after 21 mins by electrocardiogram (reference value: -40.23 +/- 16.21). Type of data set: toxicity, organism-based. The conditions noted are these: in vivo, 0.35 h.
Data set [4] concerns Mus musculus. The data set can be described thus: Cardiotoxicity in Kunming mouse assessed as change in heart rate at 20 mg/kg, ip measured after 3 mins by electrocardiogram (reference value: -14.4 +/- 19.94). It counts as toxicity, organism-based. To be noted: in vivo, 0.05 h.
For the next data set, the target named is Acetylcholinesterase (Homo sapiens, UniProt P22303). The data set can be described thus: Inhibition of human blood AChE using acetylthiocholine as substrate.
Chain of Acetylcholinesterase (P22303 whole entry): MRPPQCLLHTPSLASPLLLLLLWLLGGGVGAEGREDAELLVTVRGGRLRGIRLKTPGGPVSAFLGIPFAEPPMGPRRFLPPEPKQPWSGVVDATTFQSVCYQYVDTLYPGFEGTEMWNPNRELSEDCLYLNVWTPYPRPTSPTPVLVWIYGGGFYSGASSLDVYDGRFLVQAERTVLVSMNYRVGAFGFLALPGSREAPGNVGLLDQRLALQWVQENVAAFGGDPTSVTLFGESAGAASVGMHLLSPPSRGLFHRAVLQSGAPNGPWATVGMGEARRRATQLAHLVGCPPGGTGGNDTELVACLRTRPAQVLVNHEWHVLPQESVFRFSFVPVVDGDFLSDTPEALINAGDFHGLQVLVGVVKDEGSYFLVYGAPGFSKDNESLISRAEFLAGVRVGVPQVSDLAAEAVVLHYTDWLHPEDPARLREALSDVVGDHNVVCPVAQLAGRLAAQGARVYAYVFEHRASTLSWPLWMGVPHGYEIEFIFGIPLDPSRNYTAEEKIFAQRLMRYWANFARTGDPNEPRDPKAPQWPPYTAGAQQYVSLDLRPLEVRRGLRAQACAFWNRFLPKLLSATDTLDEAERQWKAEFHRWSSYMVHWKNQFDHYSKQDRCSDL
Data set [5] relates to Mus musculus. The data set can be described thus: Cardiotoxicity in Kunming mouse assessed as change in heart rate at 20 mg/kg, ip measured after 12 mins by electrocardiogram (reference value: -40.39 +/- 20.17). It counts as toxicity, organism-based. To be noted: in vivo, 0.2 h.
In data set [6] the target is T1, Cholinesterase. In words: Inhibition of human blood BuChE using butyrylthiocholine as substrate. An outline of the steps:
as §1

For data set [7], the system named is Mus musculus. In words: Cardiotoxicity in Kunming mouse assessed as change in heart rate at 20 mg/kg, ip measured after 32 mins by electrocardiogram (reference value: -43.48 +/- 20.81). It counts as toxicity, organism-based. To be noted: in vivo.
Data set [8] has as its system Mus musculus. The data set can be described thus: Cardiotoxicity in Kunming mouse assessed as change in heart rate at 20 mg/kg, ip measured after 19 mins by electrocardiogram (reference value: -38.67 +/- 13.91). Type of data set: toxicity, organism-based. To be noted: in vivo.
For data set [9], the system named is Mus musculus. In words: Cardiotoxicity in Kunming mouse assessed as change in heart rate at 20 mg/kg, ip measured after 10 mins by electrocardiogram (reference value: -34.85 +/- 19.78). It counts as toxicity, organism-based. To be noted: in vivo.
For data set [10], the system named is Mus musculus. The data set can be described thus: Cardiotoxicity in Kunming mouse assessed as change in heart rate at 20 mg/kg, ip measured after 8 mins by electrocardiogram (reference value: -27.98 +/- 16.02). It counts as toxicity, organism-based. To be noted: in vivo.
Data set [11] relates to Mus musculus. In words: Cardiotoxicity in Kunming mouse assessed as change in heart rate at 20 mg/kg, ip measured after 26 mins by electrocardiogram (reference value: -46.48 +/- 17.52). The conditions noted are these: in vivo. It counts as toxicity, organism-based.
For data set [12], the system named is Mus musculus. In words: Cardiotoxicity in Kunming mouse assessed as change in heart rate at 20 mg/kg, ip measured after 15 mins by electrocardiogram (reference value: -35.14 +/- 24.5). Type of data set: toxicity, organism-based. The conditions noted are these: in vivo, 0.25 h.
Data set [13] has as its system Mus musculus. The data set can be described thus: Cardiotoxicity in Kunming mouse assessed as change in heart rate at 20 mg/kg, ip measured after 28 mins by electrocardiogram (reference value: -49.06 +/- 20.71). It counts as toxicity, organism-based. To be noted: in vivo.
The subject of data set [14] is Mus musculus. In words: Cardiotoxicity in Kunming mouse assessed as change in heart rate at 20 mg/kg, ip measured after 35 mins by electrocardiogram (reference value: -31.81 +/- 27.31). Type of data set: toxicity, organism-based. The conditions noted are these: in vivo.

By IC50 is commonly meant the concentration that inhibits the measured activity by half. High values mean a need for much substance, low ones inhibition by little substance.

T1 sequence (P06276 whole entry): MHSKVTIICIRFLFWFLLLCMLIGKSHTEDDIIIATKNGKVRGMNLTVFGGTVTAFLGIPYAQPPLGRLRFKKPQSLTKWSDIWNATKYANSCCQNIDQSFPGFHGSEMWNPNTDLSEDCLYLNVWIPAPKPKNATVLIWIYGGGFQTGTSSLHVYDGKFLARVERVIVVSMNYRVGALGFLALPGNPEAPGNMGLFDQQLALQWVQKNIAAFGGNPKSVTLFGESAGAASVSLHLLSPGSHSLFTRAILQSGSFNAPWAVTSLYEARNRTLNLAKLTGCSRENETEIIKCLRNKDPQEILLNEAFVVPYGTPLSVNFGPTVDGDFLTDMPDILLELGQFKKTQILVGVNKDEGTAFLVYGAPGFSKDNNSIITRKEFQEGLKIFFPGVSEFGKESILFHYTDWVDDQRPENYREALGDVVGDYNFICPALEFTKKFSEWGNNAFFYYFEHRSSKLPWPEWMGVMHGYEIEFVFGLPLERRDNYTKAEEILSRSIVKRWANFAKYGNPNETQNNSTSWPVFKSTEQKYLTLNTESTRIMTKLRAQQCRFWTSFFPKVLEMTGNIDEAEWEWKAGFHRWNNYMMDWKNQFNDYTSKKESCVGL

On to `CN(C)C(=O)Oc1cc(OC(=O)N(C)C)cc(C(O)CNC(C)(C)C)c1` (stereo unspecified) [BAMBUTEROL], for which the IC50 against Cholinesterase [1] stood at 4.29 nM; against Acetylcholinesterase it was 30000 nM; against Cholinesterase [6], 3 nM. In addition, the Activity is reported as 4.05 bpm in the data set on Mus musculus [2]; 32.75 bpm in the data set on Mus musculus [3]; 2.1 bpm in the data set with Mus musculus [4]; 15.49 bpm in the data set with Mus musculus [5]; -2.09 bpm in the data set on Mus musculus [7]; 38.36 bpm in the data set on Mus musculus [8]. Besides, the Activity in the data set with Mus musculus [9] was -0.24 bpm; with Mus musculus [10], 9.76 bpm; in the data set on Mus musculus [11], 11.92 bpm; in the data set with Mus musculus [12], 53.3 bpm; in the data set with Mus musculus [13], -15.03 bpm; with Mus musculus [14], -2.92 bpm.
`CCN(C)C(=O)Oc1cc(OC(=O)N(C)CC)cc(C(O)CNC(C)(C)CC)c1.Cl` (stereo unspecified) returned a 50% inhibitory concentration (IC50) against Cholinesterase [1] of 7.12 nM. Further, the Activity with Mus musculus [2] is -2.93 bpm; in the data set with Mus musculus [3], 0.05 bpm; in the data set on Mus musculus [4], 0.93 bpm; in the data set on Mus musculus [5], -4.45 bpm; in the data set on Mus musculus [7], -1.37 bpm; in the data set on Mus musculus [8] it was 2.88 bpm. In addition, the Activity with Mus musculus [9] is recorded as -6.25 bpm; in the data set with Mus musculus [10] it was -4.23 bpm; in the data set on Mus musculus [11], -0.88 bpm; in the data set with Mus musculus [12] it was -2.32 bpm; in the data set on Mus musculus [13], -7.52 bpm; with Mus musculus [14], -11.4 bpm.
`CCC(C)(C)NCC(O)c1cc(OC(=O)N(C)C)cc(OC(=O)N(C)C)c1.Cl` (stereo unspecified) displayed an IC50 at Cholinesterase [1] of 7.28 nM. Besides, the Activity was -39.88 bpm with Mus musculus [2]; -41.83 bpm in the data set with Mus musculus [3]; -22.65 bpm in the data set on Mus musculus [4]; -46.97 bpm in the data set with Mus musculus [5]; -36.77 bpm with Mus musculus [7]; -41.43 bpm in the data set on Mus musculus [8]. For the same compound, the Activity in the data set on Mus musculus [9] is -40.41 bpm; in the data set with Mus musculus [10] it was -32.94 bpm; in the data set with Mus musculus [11], -42.44 bpm; in the data set on Mus musculus [12], -49.12 bpm; in the data set on Mus musculus [13] it was -37.58 bpm; with Mus musculus [14], -37.47 bpm.
